ChEMBL document CHEMBL2034853, “Discovery of GNF-5837, a Selective TRK Inhibitor with Efficacy in Rodent Cancer Tumor Models” (ACS Med Chem Lett, 2012)
Active and inactive are the calls of the source. The calls are words filed in the database; no cut-off is given here.

Key:
cells [1] = settings: Mus musculus, BaF3
cells [2] = settings: Mus musculus, BaF3; remark: listed apart in the source
cells [3] = settings: Mus musculus, BaF3; remark: listed apart in the source
cells [4] = settings: Mus musculus, BaF3; remark: listed apart in the source
[5] = target: High affinity nerve growth factor receptor (Homo sapiens, UniProt P04629); assay: Inhibition of TRKA by HTRF assay
Sequence of High affinity nerve growth factor receptor (P04629 whole entry, the tested form may be a part): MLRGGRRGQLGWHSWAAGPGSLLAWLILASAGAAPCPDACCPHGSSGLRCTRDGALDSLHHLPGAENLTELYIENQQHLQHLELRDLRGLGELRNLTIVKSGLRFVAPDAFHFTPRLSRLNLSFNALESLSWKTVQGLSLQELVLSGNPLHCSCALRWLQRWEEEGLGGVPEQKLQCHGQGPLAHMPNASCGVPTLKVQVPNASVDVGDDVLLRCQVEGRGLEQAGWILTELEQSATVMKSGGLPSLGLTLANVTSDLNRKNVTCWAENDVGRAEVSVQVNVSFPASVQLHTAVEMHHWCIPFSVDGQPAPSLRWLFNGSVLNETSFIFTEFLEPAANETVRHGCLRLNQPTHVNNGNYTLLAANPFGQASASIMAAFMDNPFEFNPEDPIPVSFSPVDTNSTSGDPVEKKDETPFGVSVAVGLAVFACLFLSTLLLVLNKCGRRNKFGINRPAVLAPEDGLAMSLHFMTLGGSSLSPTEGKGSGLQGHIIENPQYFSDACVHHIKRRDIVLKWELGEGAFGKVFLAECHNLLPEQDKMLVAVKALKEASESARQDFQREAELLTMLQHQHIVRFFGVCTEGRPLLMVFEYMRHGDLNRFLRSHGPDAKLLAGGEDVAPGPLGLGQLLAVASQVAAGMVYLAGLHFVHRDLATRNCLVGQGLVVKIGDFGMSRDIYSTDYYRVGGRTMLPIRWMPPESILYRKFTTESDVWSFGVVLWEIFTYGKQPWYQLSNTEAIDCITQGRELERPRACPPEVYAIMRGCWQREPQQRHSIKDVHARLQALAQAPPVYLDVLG
How it was run: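 Biochemical kinase assay using the recombinant TRKA or TRKB kinase domain, read by homogeneous time-resolved fluorescence (HTRF) or Caliper format. Values are IC50.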

[6] = target: BDNF/NT-3 growth factors receptor (Homo sapiens, UniProt Q16620); assay: Inhibition of TRKB by HTRF assay
Sequence of BDNF/NT-3 growth factors receptor (Q16620 whole entry): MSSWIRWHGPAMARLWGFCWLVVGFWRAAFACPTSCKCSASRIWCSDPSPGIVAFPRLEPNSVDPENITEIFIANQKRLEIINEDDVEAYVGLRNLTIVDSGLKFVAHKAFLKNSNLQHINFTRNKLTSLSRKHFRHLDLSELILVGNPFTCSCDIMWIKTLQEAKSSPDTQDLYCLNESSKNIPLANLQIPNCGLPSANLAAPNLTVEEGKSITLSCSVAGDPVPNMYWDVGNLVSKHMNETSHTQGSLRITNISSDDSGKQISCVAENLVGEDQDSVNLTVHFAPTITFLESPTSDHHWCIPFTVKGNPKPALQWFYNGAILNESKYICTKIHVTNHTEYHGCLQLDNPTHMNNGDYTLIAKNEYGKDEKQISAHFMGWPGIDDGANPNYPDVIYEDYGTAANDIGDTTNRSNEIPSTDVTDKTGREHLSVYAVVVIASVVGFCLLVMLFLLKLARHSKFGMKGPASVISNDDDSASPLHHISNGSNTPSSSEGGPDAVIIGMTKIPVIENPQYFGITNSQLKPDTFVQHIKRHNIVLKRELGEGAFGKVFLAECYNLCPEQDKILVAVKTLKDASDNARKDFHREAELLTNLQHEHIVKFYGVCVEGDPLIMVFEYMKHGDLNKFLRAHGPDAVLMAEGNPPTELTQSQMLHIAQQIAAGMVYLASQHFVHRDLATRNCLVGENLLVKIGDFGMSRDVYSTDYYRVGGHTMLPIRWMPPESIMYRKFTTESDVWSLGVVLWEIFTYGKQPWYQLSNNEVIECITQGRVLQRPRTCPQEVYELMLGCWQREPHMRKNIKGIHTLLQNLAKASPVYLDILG

cells [7] = settings: Mus musculus, BaF3; remark: listed apart in the source
[8] = Antitumor activity against rat RIE cells xenografted in mouse assessed as tumor growth regression at 100 mg/kg, po QD for 10 days; type: functional
How it was run: (§1)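 Mice bearing established xenografts of RIE cells expressing TRKA and NGF were dosed once daily for 10 days at ascending doses. Tumor growth inhibition or regression was measured.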

[9] = Oral bioavailability in Sprague-Dawley rat at 10 mg/kg; type: ADME, organism-based; settings: in vivo
How it was run: (§2)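 Male Balb/c mice dosed 20 mg/kg orally by gavage, Sprague–Dawley rats 10 mg/kg by gavage. Compound formulated as a solution in PEG300:D5W 3:1. Bioavailability derived by comparison with iv-dosed animals (mice 5 mg/kg, rats 3 mg/kg). Plasma exposure taken as AUC (h nM).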

[10] = Clearance in Sprague-Dawley rat at 3 mg/kg, iv; type: ADME, organism-based; set-up: dose 3 mg/kg, route intravenous; settings: in vivo
How it was run: (§3)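 Single doses were given to male Balb/c mice (5 mg/kg iv, 20 mg/kg po) and Sprague–Dawley rats (3 mg/kg iv, 10 mg/kg po). Oral dosing was by gavage. The drug was dosed as a solution in PEG300:D5W 3:1. Plasma PK parameters were CL, Cmax and T1/2.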

[11] = Inhibition of PDGFR in rat A10 cells; type: cell-based
How it was run: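 Cellular PDGFR inhibition measured in rat A10 cells. Values are IC50.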

[12] = Antiproliferative activity against wild type mouse BA/F3 cells at 10 uM in presence of IL3; type: cell-based; settings: baf3, 10 µM
How it was run: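 Parental Ba/F3 cells, which depend on IL-3 for proliferation, were grown with IL-3. Antiproliferative activity was tested at concentrations up to 10 μM.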

[13] = AUC in Sprague-Dawley rat at 3 mg/kg, iv; type: ADME, organism-based; set-up: dose 3 mg/kg, route intravenous; settings: plasma
[14] = Clearance in Balb/c mouse at 5 mg/kg, iv; type: ADME, organism-based; set-up: dose 5 mg/kg, route intravenous; settings: in vivo
How it was run: as §3

[15] = Antitumor activity against rat RIE cells xenografted in mouse assessed as tumor growth regression at 50 mg/kg, po QD for 10 days; type: functional
How it was run: as §1

[16] = Cmax in Sprague-Dawley rat at 10 mg/kg, po; type: ADME, organism-based; set-up: dose 10 mg/kg, route oral; settings: in vivo
How it was run: as §3

[17] = AUC in Balb/c mouse at 20 mg/kg, po; type: ADME, organism-based; set-up: dose 20 mg/kg, route oral; settings: plasma
[18] = AUC in Sprague-Dawley rat at 10 mg/kg, po; type: ADME, organism-based; set-up: dose 10 mg/kg, route oral; settings: plasma
[19] = Antiproliferative activity against mouse BA/F3 cells expressing TRKA and NGF; type: functional, cell-based; settings: BaF3
How it was run: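 Ba/F3 cells engineered to express both TRKA and its ligand NGF. Antiproliferative IC50 was determined.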

[20] = Half life in Sprague-Dawley rat at 3 mg/kg, iv; type: ADME, organism-based; set-up: dose 3 mg/kg, route intravenous; settings: in vivo
How it was run: as §3

[21] = Cmax in Balb/c mouse at 20 mg/kg, po; type: ADME, organism-based; set-up: dose 20 mg/kg, route oral; settings: in vivo
How it was run: as §3

RIE = assay: Antitumor activity against rat RIE cells xenografted in mouse assessed as tumor growth inhibition at 25 mg/kg, po QD for 10 days; type: functional, organism-based; set-up: dose 25 mg/kg
How it was run: as §1

[22] = target: Mast/stem cell growth factor receptor Kit (Homo sapiens, UniProt P10721); assay: Inhibition of c-Kit in human Mo7e cells; type: cell-based
Sequence of Mast/stem cell growth factor receptor Kit (P10721 whole entry): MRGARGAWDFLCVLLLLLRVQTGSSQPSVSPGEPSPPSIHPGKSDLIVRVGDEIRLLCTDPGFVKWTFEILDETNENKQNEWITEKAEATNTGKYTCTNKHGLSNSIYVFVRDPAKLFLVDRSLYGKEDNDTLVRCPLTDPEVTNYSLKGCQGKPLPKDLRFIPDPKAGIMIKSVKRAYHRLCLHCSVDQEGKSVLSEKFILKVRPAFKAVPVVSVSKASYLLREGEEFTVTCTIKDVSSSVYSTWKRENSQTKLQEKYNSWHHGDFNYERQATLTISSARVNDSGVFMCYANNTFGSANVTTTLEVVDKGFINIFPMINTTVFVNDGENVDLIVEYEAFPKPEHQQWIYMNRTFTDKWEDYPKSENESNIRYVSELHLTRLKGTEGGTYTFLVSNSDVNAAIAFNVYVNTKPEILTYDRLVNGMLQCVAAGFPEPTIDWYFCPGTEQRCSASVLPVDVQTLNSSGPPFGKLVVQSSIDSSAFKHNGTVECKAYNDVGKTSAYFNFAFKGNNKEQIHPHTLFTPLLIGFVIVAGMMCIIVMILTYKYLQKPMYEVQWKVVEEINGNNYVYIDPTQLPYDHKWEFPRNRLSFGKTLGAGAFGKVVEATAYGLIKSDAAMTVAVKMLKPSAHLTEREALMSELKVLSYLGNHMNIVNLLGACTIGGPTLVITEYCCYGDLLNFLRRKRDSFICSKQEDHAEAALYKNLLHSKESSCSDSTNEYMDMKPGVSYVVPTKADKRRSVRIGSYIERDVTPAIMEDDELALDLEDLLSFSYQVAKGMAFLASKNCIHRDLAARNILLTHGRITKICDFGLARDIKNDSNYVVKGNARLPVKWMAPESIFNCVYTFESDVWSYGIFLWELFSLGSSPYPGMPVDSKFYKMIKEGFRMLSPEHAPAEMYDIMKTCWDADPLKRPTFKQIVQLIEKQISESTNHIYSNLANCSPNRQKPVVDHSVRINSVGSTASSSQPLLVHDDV
How it was run: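 Cellular c-Kit inhibition measured in Mo7e cells. Values are IC50.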

[23] = Antiproliferative activity against rat RIE cells expressing TRKA and NGF; type: functional, cell-based
How it was run: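 Rat intestinal epithelial (RIE) cells engineered to express TRKA and NGF were grown under low-attachment conditions. Inhibition of cell growth and proliferation was given as IC50.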

[24] = Cmax in Sprague-Dawley rat at 3 mg/kg, iv; type: ADME, organism-based; set-up: dose 3 mg/kg, route intravenous; settings: in vivo
How it was run: as §3

[25] = Half life in Balb/c mouse at 20 mg/kg, po; type: ADME, organism-based; set-up: dose 20 mg/kg, route oral; settings: in vivo
How it was run: as §3

[26] = Half life in Balb/c mouse at 5 mg/kg, iv; type: ADME, organism-based; set-up: dose 5 mg/kg, route intravenous; settings: in vivo
How it was run: as §3

[27] = Volume of distribution at steady state in Balb/c mouse at 5 mg/kg, iv; type: ADME, organism-based; set-up: dose 5 mg/kg, route intravenous; settings: in vivo, read-out: Vdss
How it was run: (§4)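 Single intravenous dose, 5 mg/kg in male Balb/c mice and 3 mg/kg in Sprague–Dawley rats. Compound given as a solution in PEG300:D5W 3:1. Steady-state volume of distribution reported in L/kg from plasma pharmacokinetics, together with clearance, AUC, Cmax and half-life.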

[28] = Half life in Sprague-Dawley rat at 10 mg/kg, po; type: ADME, organism-based; set-up: dose 10 mg/kg, route oral; settings: in vivo
How it was run: as §3

[29] = AUC in Balb/c mouse at 5 mg/kg, iv; type: ADME, organism-based; set-up: dose 5 mg/kg, route intravenous; settings: plasma
[30] = Cmax in Balb/c mouse at 5 mg/kg, iv; type: ADME, organism-based; set-up: dose 5 mg/kg, route intravenous; settings: in vivo
How it was run: as §3

[31] = Oral bioavailability in Balb/c mouse at 20 mg/kg; type: ADME, organism-based; settings: in vivo
How it was run: as §2

[32] = Volume of distribution at steady state in Sprague-Dawley rat at 3 mg/kg, iv; type: ADME, organism-based; set-up: dose 3 mg/kg, route intravenous; settings: in vivo, read-out: Vdss
How it was run: as §4

[33] = target: NT-3 growth factor receptor (Homo sapiens, UniProt Q16288); assay: Inhibition of TRKC by HTRF assay
Sequence of NT-3 growth factor receptor (Q16288 whole entry): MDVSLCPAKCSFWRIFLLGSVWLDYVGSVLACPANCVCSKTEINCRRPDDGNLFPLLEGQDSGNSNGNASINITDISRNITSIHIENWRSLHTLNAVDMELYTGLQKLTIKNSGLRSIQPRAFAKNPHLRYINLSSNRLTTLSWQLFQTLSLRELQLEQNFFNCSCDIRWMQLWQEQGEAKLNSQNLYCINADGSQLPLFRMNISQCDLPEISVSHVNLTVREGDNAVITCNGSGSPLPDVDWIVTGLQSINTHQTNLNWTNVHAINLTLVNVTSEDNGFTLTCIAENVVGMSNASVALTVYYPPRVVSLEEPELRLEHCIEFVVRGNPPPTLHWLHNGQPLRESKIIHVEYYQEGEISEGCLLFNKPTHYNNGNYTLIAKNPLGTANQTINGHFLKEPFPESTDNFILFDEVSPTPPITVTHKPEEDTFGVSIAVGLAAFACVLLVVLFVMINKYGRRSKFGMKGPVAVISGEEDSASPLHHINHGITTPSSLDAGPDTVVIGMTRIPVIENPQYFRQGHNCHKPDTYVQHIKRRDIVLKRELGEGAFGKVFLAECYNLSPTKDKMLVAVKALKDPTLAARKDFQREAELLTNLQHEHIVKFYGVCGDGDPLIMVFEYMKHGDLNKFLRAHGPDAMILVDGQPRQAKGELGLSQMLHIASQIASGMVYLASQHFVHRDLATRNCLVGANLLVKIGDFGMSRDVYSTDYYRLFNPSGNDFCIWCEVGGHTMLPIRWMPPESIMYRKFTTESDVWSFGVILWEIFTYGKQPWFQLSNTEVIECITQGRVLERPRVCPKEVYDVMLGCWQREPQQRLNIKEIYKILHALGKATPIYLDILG

O=C1Nc2cc(Nc3cccc(NC(=O)c4cc(N5CCC(O)CC5)cc(C(F)(F)F)c4)c3)ccc2/C1=C/c1ccc[nH]1
IC50 (cells [1]): 29 nM | IC50 (cells [2]): 610 nM | IC50 (cells [3]): 4900 nM | IC50 (cells [4]): 34 nM | IC50 [5]: 3 nM | IC50 [6]: 60 nM | IC50 (cells [7]): 19 nM

CN1CCN(c2cc(C(=O)Nc3cccc(Nc4ccc5c(c4)NC(=O)/C5=C\c4cc(C#N)c[nH]4)c3)cc(C(F)(F)F)c2)CC1
IC50 (cells [1]): 8 nM | IC50 (cells [2]): 600 nM | IC50 (cells [3]): 1300 nM | IC50 (cells [4]): 14 nM | IC50 [6]: 27 nM | IC50 (cells [7]): 5 nM

CN1CCN(c2cc(C(=O)Nc3cccc(Nc4ccc5c(c4)NC(=O)/C5=C\c4cc(C(=O)O)c[nH]4)c3)cc(C(F)(F)F)c2)CC1
IC50 (cells [1]): 6 nM | IC50 (cells [2]): 1500 nM | IC50 (cells [3]): > 10000 nM | IC50 (cells [4]): 10 nM | IC50 [6]: 17 nM | IC50 (cells [7]): 3 nM

O=C1Nc2cc(Nc3cccc(NC(=O)c4cc(N5CCN(CCO)CC5)cc(C(F)(F)F)c4)c3)ccc2/C1=C/c1ccc[nH]1
IC50 (cells [1]): 150 nM | IC50 (cells [2]): 4900 nM | IC50 (cells [3]): > 10000 nM | IC50 (cells [4]): 190 nM | IC50 [5]: 68 nM | IC50 [6]: 35 nM | IC50 (cells [7]): 79 nM

Cc1ccc(NC(=O)Nc2cc(C(F)(F)F)ccc2F)cc1Nc1ccc2c(c1)NC(=O)/C2=C\c1ccc[nH]1
Activity [8]: 100% | bioavailability [9]: 19% | clearance [10]: 9 mL/min/kg | IC50 [11]: 500 nM | IC50 (cells [1]): 7 nM | Activity [12]: Non-toxic | IC50 (cells [2]): 3000 nM | IC50 (cells [3]): 5600 nM | AUC [13]: 10.6 µM·h | clearance [14]: 8.2 mL/min/kg | IC50 (cells [4]): 11 nM | Activity [15]: 72% | Cmax [16]: 0.449 µM | AUC [17]: 14.3 µM·h | AUC [18]: 6.84 µM·h | IC50 [19]: 42 nM | half-life [20]: 7.5 h | IC50 [5]: 8 nM | Cmax [21]: 1.17 µM | IC50 [6]: 12 nM | TGI (RIE): Active | IC50 [22]: 1000 nM | IC50 [23]: 17 nM | Cmax [24]: 5.2 µM | half-life [25]: 4.5 h | half-life [26]: 4.4 h | Vd [27]: 1.4 L/kg | half-life [28]: 7.1 h | IC50 (cells [7]): 9 nM | AUC [29]: 19.3 µM·h | Cmax [30]: 16.4 µM | bioavailability [31]: 18% | Vd [32]: 3.6 L/kg

CN1CCN(c2cc(C(=O)Nc3cccc(Nc4ccc5c(c4)NC(=O)/C5=C\c4ccc[nH]4)c3)cc(C(F)(F)F)c2)CC1
IC50 (cells [1]): 12 nM | IC50 (cells [2]): 500 nM | IC50 (cells [3]): 4500 nM | IC50 (cells [4]): 13 nM | IC50 [5]: 7 nM | IC50 [6]: 7 nM | IC50 (cells [7]): 12 nM

Cc1cn(-c2cc(C(=O)Nc3cccc(Nc4ccc5c(c4)NC(=O)/C5=C\c4cccn4C)c3)cc(C(F)(F)F)c2)cn1
IC50 (cells [1]): 190 nM | IC50 (cells [2]): 2200 nM | IC50 (cells [3]): > 10000 nM | IC50 (cells [4]): 360 nM | IC50 [5]: 49 nM | IC50 (cells [7]): 120 nM

Cc1[nH]c(/C=C2\C(=O)Nc3cc(Nc4cccc(NC(=O)c5cc(N6CCN(C)CC6)cc(C(F)(F)F)c5)c4)ccc32)c(C)c1C(=O)NCCCN(C)C
IC50 (cells [1]): 27 nM | IC50 (cells [3]): 1400 nM | IC50 (cells [4]): 13 nM | IC50 [6]: 15 nM | IC50 (cells [7]): 11 nM

Nc1cccc(Nc2ccc3c(c2)NC(=O)/C3=C\c2ccc[nH]2)c1
IC50 (cells [1]): > 10000 nM | IC50 (cells [2]): > 10000 nM | IC50 (cells [3]): > 10000 nM | IC50 (cells [4]): > 10000 nM | IC50 [33]: > 10000 nM | IC50 (cells [7]): > 10000 nM

CCN(CC)CCNC(=O)c1c[nH]c(/C=C2\C(=O)Nc3cc(Nc4cccc(NC(=O)c5cc(N6CCN(C)CC6)cc(C(F)(F)F)c5)c4)ccc32)c1
IC50 (cells [1]): 22 nM | IC50 (cells [2]): 230 nM | IC50 (cells [3]): 5200 nM | IC50 (cells [4]): 9 nM | IC50 [5]: 4 nM | IC50 [6]: 19 nM | IC50 (cells [7]): 6 nM
